Measurements taken from ChEMBL document CHEMBL1268868, “Discovery and mechanistic study of a class of protein arginine methylation inhibitors” (J Med Chem, 2010).
The source made the active and inactive calls. No cut-off for these calls is given here.

biological target: Protein arginine N-methyltransferase 6 (Homo sapiens, UniProt Q96LA8); assay: Inhibition of His6x-tagged PRMT6-mediated arginine methylation expressed in Escherichia coli BL21 (DE3) using H3(1-31) peptide and [14C]-SAM by scintillation counting
Outline: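 His6x-PRMT6 from E. coli BL21(DE3), Ni-NTA purified; 0.5 μM enzyme, 10 μM H3(1-31), 5 μM [14C]-SAM and varied inhibitor at 30 °C in HEPES pH 8.0 buffer with DTT, EDTA, NaCl; 5 min preincubation before enzyme. Product captured on P81 paper, counted by liquid scintillation; IC50 taken at half-maximal activity.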

Protein arginine N-methyltransferase 6, sequence (Q96LA8 whole entry): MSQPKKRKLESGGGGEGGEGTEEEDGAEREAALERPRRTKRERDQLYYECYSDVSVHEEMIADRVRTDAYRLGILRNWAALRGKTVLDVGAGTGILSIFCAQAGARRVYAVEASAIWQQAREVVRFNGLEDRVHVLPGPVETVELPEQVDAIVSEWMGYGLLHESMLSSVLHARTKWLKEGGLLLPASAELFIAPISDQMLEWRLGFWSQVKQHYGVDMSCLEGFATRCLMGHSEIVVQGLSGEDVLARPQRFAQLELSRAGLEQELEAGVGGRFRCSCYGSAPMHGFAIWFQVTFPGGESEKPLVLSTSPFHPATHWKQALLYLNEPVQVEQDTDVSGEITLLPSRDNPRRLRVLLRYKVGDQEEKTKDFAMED

IC50	SMILES
39.2 µM	CC(=O)Nc1ccc(/N=N/c2c(S(=O)(=O)O)cc3cc(NC(=O)Nc4ccc5c(O)c(/N=N/c6ccccc6)c(S(=O)(=O)O)cc5c4)ccc3c2O)cc1

biological target: T1, Protein arginine N-methyltransferase 1 (Homo sapiens, UniProt Q99873); assay: Inhibition of His6x-tagged PRMT1-mediated arginine methylation expressed in Escherichia coli BL21 (DE3) assessed as residual activity at 100 uM using H4(1-20) and [14C]-AdoMet by scintillation counting; values are per cent of control
Target sequence in this assay (Q99873 whole entry, looked up): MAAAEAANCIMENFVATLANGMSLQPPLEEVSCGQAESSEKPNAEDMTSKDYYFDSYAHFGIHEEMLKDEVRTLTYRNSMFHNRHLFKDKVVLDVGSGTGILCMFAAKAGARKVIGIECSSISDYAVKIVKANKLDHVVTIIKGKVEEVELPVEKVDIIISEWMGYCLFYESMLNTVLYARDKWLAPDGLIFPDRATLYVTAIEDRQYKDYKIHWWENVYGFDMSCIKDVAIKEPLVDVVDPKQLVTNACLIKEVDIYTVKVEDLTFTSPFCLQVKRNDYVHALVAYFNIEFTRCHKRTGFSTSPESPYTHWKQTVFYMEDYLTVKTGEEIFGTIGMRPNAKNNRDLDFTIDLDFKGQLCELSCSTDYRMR

residual activity	SMILES
71.4%	CC(=O)Nc1ccc2cc(S(=O)(=O)O)cc(OS(=O)(=O)c3ccccc3)c2c1
86.9%	O=C(Nc1cccc2c(S(=O)(=O)O)cccc12)c1ccccc1

biological target: T1, Protein arginine N-methyltransferase 1; assay: Inhibition of His6x-tagged PRMT1-mediated arginine methylation expressed in Escherichia coli BL21 (DE3) assessed as residual activity at 500 uM using H4(1-20) and [14C]-AdoMet by scintillation counting
Target sequence in this assay (Q99873 whole entry, looked up): as above

SMILES	inhibition
CCOc1cc(C=O)cc(Br)c1OS(=O)(=O)c1ccc2ccccc2c1	inactive
NS(=O)(=O)c1ccc2c(O)cc(S(N)(=O)=O)cc2c1	inactive
CNc1ccc2c(O)cc(S(=O)(=O)O)cc2c1	inactive
O=S(=O)(O)c1cc(O)c2c(S(=O)(=O)O)cc(S(=O)(=O)O)cc2c1	inactive

Next, values leading:

inhibition	SMILES
inactive	NS(=O)(=O)c1ccc(CNc2ccnc3cc4ccccc4cc23)cc1
inactive	COc1ccc(S(=O)(=O)Oc2ccc3ccccc3c2)c2ccccc12
inactive	COc1ccc(S(=O)(=O)Nc2ccc(S(=O)(=O)Nc3cccc4ccccc34)cc2)cc1OC
inactive	COc1cc(C=O)cc(I)c1OS(=O)(=O)c1ccc2ccccc2c1
inactive	Nc1cc(S(=O)(=O)O)cc2cccc(S(=O)(=O)O)c12
inactive	O=S(=O)(Oc1cccc2c(OS(=O)(=O)c3ccccc3)cccc12)c1ccccc1
inactive	CC(=O)Nc1cc([N+](=O)[O-])c(N(C)S(=O)(=O)c2ccccc2)c2ccccc12
inactive	CCOc1cc(C=O)ccc1OS(=O)(=O)c1ccc2ccccc2c1
inactive	O=S(=O)(Nc1ccccc1)c1cc(S(=O)(=O)Nc2ccccc2)c2cc(O)ccc2c1
inactive	O=S(=O)(Oc1c(Br)cc(Br)cc1Br)c1ccc2ccccc2c1
inactive	CCOc1ccc(S(=O)(=O)NCCNS(=O)(=O)c2ccc(OCC)c3ccccc23)c2ccccc12
inactive	CCOC(=O)c1ccc(N2C(=O)CC(Sc3ccccc3C(=O)O)C2=O)cc1 (stereo not given)
inactive	O=Cc1ccc(OS(=O)(=O)c2ccc3ccccc3c2)c(Br)c1

biological target: T2, Histone-arginine methyltransferase CARM1 (Mus musculus, UniProt Q9WVG6); assay: Inhibition of mouse GST-tagged CARM1-mediated arginine methylation expressed in Escherichia coli BL21 (DE3) using H3(1-31) and [14C]-SAM by scintillation counting
T2 sequence (Q9WVG6 whole entry): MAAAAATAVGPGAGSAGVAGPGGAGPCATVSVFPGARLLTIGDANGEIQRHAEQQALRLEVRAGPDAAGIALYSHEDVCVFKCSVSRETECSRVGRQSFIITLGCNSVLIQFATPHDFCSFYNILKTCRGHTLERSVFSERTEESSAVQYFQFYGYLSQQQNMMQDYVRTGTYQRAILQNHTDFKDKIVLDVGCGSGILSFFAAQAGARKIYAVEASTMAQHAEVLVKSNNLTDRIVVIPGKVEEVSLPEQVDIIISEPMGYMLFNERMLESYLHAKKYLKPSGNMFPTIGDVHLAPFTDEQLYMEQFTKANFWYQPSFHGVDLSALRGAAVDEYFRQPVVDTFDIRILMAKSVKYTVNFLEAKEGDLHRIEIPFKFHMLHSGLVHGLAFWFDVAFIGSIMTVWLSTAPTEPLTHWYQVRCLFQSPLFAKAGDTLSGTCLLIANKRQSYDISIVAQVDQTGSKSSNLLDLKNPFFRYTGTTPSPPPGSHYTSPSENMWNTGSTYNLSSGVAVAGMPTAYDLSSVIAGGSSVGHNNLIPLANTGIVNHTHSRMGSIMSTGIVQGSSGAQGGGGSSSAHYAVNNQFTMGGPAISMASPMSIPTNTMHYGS
Outline: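 GST-tagged mouse CARM1 from E. coli BL21(DE3), glutathione-agarose purified; 5 μM enzyme, 1 mM H3(1-31), 30 μM [14C]-SAM, inhibitor up to 500 μM, 30 °C in 50 mM HEPES pH 8.0, 0.5 mM DTT, 1 mM EDTA, 50 mM NaCl. P81 filter capture, liquid scintillation counting.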

IC50	SMILES
2000 µM	CC(=O)Nc1ccc(/N=N/c2c(S(=O)(=O)O)cc3cc(NC(=O)Nc4ccc5c(O)c(/N=N/c6ccccc6)c(S(=O)(=O)O)cc5c4)ccc3c2O)cc1

biological target: T1, Protein arginine N-methyltransferase 1; assay: Inhibition of His6x-tagged PRMT1-mediated protein arginine methylation expressed in Escherichia coli BL21 (DE3) assessed as retained fractional activity of enzyme at 100 uM using H4(1-20) and [14C]-AdoMet by scintillation counting; design: scale not given: the % may be the effect or the level left
Outline: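 His6x-PRMT1 (0.1 μM) with 2 μM H4(1-20) and 5 μM [14C]-AdoMet, compound at 100 μM or absent, 30 °C in 50 mM HEPES pH 8.0, 0.5 mM DTT, 1 mM EDTA, 50 mM NaCl. Substrates and compound preincubated 5 min before enzyme addition. Quenched on P81 paper, NaHCO3 wash, methylated product counted by liquid scintillation.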
Target sequence in this assay (Q99873 whole entry, looked up): as the sequence (Q99873 whole entry, looked up) above

SMILES	Activity
O=C(OC[C@@H]1CO[C@@](Cn2ccnc2)(c2ccc(Cl)cc2Cl)O1)c1ccccc1	100%
O=C1N=c2ccccc2=C1Nc1ccc(Cc2ccc(NC3=c4ccccc4=NC3=O)cc2)cc1	100%
Cn1c(SCC(=O)Nc2ccccc2)nnc1-c1cncc(C#Cc2ccccc2)c1	100%
CCOC(=O)[C@H]1CCCN(S(=O)(=O)c2cc(S(=O)(=O)c3ccccc3)cs2)C1	100%

Now from value to molecule:

Activity	SMILES
100%	N#Cc1cccc(C#N)c1Oc1ccc(S(=O)(=O)Nc2ccc(Cl)cc2)cc1
100%	Cc1ccccc1Nc1nc(-c2ccccc2)c(C(=O)Nc2cccnc2)s1

biological target: Protein arginine N-methyltransferase 3 (Homo sapiens, UniProt O60678); assay: Inhibition of His6x-tagged PRMT3-mediated arginine methylation expressed in Escherichia coli BL21 (DE3) using GAR R4 peptide and [14C]-SAM by scintillation counting
Outline: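 His6x-PRMT3 expressed in E. coli BL21(DE3), Ni-NTA purified; 0.1 μM enzyme, 2 μM R4 peptide, 5 μM [14C]-SAM, varied inhibitor, 30 °C in 50 mM HEPES pH 8.0, 0.5 mM DTT, 1 mM EDTA, 50 mM NaCl; 5 min preincubation before enzyme. P81 filter capture, liquid scintillation; IC50 = inhibitor concentration giving half-maximal activity.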

Protein arginine N-methyltransferase 3, sequence (O60678 whole entry): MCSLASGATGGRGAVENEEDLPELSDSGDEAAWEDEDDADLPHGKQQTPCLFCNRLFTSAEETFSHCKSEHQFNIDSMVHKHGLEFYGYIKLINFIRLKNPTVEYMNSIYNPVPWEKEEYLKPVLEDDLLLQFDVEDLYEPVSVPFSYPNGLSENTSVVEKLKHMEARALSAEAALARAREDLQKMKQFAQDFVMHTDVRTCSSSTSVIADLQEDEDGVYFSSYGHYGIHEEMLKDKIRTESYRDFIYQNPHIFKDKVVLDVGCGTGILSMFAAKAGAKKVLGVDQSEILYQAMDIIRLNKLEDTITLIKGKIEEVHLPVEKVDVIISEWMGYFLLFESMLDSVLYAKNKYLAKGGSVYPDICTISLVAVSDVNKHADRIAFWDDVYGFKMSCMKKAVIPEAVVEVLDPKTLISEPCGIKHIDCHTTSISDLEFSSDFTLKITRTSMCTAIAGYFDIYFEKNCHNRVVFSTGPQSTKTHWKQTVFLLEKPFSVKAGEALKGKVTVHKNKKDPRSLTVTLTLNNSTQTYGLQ

IC50	SMILES
7.1 µM	CC(=O)Nc1ccc(/N=N/c2c(S(=O)(=O)O)cc3cc(NC(=O)Nc4ccc5c(O)c(/N=N/c6ccccc6)c(S(=O)(=O)O)cc5c4)ccc3c2O)cc1

biological target: T1, Protein arginine N-methyltransferase 1; assay: Inhibition of His6x-tagged PRMT1-mediated protein arginine methylation expressed in Escherichia coli BL21 (DE3) using GAR R4 peptide and [14C]-AdoMet by scintillation counting
Target sequence in this assay (Q99873 whole entry): as the sequence (Q99873 whole entry, looked up) above

IC50	SMILES
1010 µM	Cc1ccc(C(=O)Nc2ccc(S(=O)(=O)O)c3cc(S(=O)(=O)O)cc(S(=O)(=O)O)c23)cc1NC(=O)c1cccc(NC(=O)Nc2cccc(C(=O)Nc3cc(C(=O)Nc4ccc(S(=O)(=O)O)c5cc(S(=O)(=O)O)cc(S(=O)(=O)O)c45)ccc3C)c2)c1 [SURAMIN]
463 µM	O=S(=O)(O)c1cc(O)c2c(/N=N/c3c(S(=O)(=O)O)cc4cc(S(=O)(=O)O)cc(O)c4c3O)cc(S(=O)(=O)O)cc2c1

biological target: T3, Histone acetyltransferase p300 (Homo sapiens, UniProt Q09472); assay: Inhibition of HAT p300-mediated […] assessed as residual activity at 1 mM using H4(1-20) and [14C]-acetyl CoA by scintillation counting; values are per cent of control
T3 sequence (Q09472 whole entry): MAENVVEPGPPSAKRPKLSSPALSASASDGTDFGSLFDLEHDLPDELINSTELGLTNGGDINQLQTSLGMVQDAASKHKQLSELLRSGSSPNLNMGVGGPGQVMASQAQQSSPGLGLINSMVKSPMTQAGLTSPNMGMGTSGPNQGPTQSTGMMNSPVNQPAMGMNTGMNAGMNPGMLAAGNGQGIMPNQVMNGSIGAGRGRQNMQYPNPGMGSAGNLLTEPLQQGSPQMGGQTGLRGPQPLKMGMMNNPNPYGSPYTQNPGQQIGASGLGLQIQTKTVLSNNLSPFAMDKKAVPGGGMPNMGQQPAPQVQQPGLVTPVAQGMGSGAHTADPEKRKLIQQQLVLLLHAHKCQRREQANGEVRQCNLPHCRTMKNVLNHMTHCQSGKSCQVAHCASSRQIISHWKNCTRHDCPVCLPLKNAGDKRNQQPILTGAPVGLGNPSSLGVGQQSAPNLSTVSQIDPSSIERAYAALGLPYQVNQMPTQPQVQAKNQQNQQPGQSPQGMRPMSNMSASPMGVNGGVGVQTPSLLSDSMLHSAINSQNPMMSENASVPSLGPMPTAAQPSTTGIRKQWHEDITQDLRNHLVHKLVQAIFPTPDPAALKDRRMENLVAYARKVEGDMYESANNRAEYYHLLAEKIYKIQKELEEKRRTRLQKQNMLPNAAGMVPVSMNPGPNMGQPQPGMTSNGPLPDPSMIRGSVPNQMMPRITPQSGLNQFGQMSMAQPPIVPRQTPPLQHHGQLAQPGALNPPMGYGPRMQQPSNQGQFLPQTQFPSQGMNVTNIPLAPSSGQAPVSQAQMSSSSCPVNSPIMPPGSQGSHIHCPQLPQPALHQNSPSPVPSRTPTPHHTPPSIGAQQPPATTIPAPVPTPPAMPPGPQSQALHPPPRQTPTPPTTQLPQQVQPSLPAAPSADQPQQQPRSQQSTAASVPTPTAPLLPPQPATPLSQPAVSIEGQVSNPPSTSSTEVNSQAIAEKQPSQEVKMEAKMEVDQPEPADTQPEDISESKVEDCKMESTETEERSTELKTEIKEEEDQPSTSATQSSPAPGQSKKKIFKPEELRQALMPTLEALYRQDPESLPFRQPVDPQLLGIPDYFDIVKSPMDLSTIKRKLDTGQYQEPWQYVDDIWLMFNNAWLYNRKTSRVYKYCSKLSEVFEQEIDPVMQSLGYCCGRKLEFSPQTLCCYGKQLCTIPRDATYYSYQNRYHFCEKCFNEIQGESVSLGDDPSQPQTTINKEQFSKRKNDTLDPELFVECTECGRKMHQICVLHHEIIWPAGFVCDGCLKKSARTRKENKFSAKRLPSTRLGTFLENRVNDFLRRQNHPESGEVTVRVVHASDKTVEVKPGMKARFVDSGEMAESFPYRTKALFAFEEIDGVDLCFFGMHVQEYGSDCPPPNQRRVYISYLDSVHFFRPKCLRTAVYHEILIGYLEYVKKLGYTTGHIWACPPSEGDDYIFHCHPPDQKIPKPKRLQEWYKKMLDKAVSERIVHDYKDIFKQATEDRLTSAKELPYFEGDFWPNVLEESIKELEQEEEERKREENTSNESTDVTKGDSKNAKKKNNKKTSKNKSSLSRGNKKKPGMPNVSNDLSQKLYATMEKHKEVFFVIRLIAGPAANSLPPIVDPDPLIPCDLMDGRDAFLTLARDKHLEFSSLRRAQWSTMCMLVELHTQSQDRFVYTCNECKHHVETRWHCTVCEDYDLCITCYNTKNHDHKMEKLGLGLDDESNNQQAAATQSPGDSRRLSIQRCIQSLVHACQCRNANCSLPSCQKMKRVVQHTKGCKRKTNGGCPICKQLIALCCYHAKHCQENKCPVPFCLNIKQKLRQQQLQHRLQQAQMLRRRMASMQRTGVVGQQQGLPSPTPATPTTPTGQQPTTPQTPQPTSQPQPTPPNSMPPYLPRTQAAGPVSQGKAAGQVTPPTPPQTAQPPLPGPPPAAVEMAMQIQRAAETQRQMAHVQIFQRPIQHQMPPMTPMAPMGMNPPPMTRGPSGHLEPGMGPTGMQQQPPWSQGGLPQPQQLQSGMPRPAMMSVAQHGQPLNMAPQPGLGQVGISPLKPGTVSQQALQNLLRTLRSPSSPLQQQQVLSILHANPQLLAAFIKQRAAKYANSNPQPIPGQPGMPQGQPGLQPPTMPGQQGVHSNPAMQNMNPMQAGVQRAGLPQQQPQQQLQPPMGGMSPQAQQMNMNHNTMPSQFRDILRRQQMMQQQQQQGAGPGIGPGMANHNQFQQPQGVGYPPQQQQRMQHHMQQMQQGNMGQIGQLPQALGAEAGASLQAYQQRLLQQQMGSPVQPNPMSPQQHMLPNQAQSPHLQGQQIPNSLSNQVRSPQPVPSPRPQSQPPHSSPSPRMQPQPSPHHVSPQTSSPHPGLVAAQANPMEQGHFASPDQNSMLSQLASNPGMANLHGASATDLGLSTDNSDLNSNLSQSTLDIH

residual activity	SMILES
84%	N=C(N)c1ccc(/C=C/c2ccc(C(=N)N)cc2)cc1

biological target: T3, Histone acetyltransferase p300; assay: Inhibition of HAT p300-mediated […] using H4(1-20) and [14C]-acetyl CoA by scintillation counting
Outline: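 Recombinant p300 HAT domain (1287-1666), 20 nM, with 10 μM H4(1-20) and 10 μM [14C]-acetyl CoA plus increasing inhibitor in 50 mM HEPES pH 8.0, 50 mM NaCl, 0.5 mM DTT, 1 mM EDTA; 10 min at 30 °C. Quenched on P81 filter paper, acetylated product counted by liquid scintillation; fractional activity plotted against inhibitor concentration.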

IC50	SMILES
21.3 µM	CC(=O)Nc1ccc(/N=N/c2c(S(=O)(=O)O)cc3cc(NC(=O)Nc4ccc5c(O)c(/N=N/c6ccccc6)c(S(=O)(=O)O)cc5c4)ccc3c2O)cc1
118 µM	O=C(Nc1ccc2c(O)cc(S(=O)(=O)O)cc2c1)Nc1ccc2c(O)cc(S(=O)(=O)O)cc2c1

biological target: T1, Protein arginine N-methyltransferase 1; assay: Inhibition of His6x-tagged PRMT1-mediated protein arginine methylation expressed in Escherichia coli BL21 (DE3) using H4(1-20) and [14C]-SAM by scintillation counting
Target sequence in this assay (Q99873 whole entry): as the sequence (Q99873 whole entry, looked up) above

IC50	SMILES
5.33 µM	Cc1ccc(C(=O)Nc2ccc(S(=O)(=O)O)c3cc(S(=O)(=O)O)cc(S(=O)(=O)O)c23)cc1NC(=O)c1cccc(NC(=O)Nc2cccc(C(=O)Nc3cc(C(=O)Nc4ccc(S(=O)(=O)O)c5cc(S(=O)(=O)O)cc(S(=O)(=O)O)c45)ccc3C)c2)c1 [SURAMIN]
72.1 µM	O=S(=O)(O)c1cc(O)c2c(/N=N/c3c(S(=O)(=O)O)cc4cc(S(=O)(=O)O)cc(O)c4c3O)cc(S(=O)(=O)O)cc2c1
